# Source: PubChem (Sanford-Burnham Center for Chemical Genomics)
# Compounds with a hit are over-represented: about 1.5% of the library has one in this group of screens.
# CXCR6 block: inhibitors of human CXCR6 receptor. O00574. CHO-K1 PathHunter CXCR6 beta-arrestin, luminescence. inhibition, % at 20 µM. 360,000 tested, 0.36% active. AID 602244; in the data active = inhibition above about 34%, passing the limit was not always enough;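 also: antagonist mode with CXCL16 agonist at 10 nM final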
# APJ ag: agonists of human APJ apelin receptor | 330,000 tested, 0.11% active | AID 2520 | P35414 | CHO-K1 APJ PathHunter beta-arrestin, luminescence; 0% DMSO wells, 100% apelin | activation, % at 20 µM;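 active = activation more than six SD over the plate average, tested at 20 µM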
# Target sequence (P35414 whole entry, looked up): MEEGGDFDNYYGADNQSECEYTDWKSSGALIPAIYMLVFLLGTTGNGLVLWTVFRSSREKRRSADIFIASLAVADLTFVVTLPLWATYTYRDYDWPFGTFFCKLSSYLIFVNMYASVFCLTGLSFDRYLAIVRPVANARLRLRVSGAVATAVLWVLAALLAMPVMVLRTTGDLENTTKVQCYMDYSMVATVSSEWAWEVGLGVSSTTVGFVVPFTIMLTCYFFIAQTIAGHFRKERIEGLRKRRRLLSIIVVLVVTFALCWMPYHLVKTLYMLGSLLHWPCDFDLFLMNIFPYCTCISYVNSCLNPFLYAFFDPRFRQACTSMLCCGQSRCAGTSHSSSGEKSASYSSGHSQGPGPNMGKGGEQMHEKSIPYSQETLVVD
#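 Assay system: engineered CHO-K1 APJ arrestin reporter cells; Amount: 1000 CHO-K1 reporter cells seeded per well; Dosing: one dose, 20 µM compound, 1% DMSO; Times: compound stimulation 90 min at 25 °C, detection 60 min; Measured by: luminescent beta-gal fragment complementation, chemiluminescent substrate; Read-out: APJ–arrestin association signal; Controls: DMSO vs Apelin-13 10 nM.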
# EBI2 block: EBI2 (human) antagonism; P32249; EBI2 beta-arrestin recruitment, luminescence, 7a,25-OHC stimulated; inhibition, % at 5 µM; 360,000 tested, 0.81% active; AID 651636; in the data active = inhibition above about 38%;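 also: enzyme fragment complementation signal reports receptor beta-arrestin coupling in cells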
# APJ antag: blocks the human apelin receptor APJ | P35414 | CHO-K1 APJ beta-arrestin complementation, luminescence | inhibition, % at 20 µM | 330,000 tested, 0.32% active | AID 2521;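 active = inhibition above about 40% at 20 µM, limit read from the data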;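 also: cells challenged with 10 nM apelin-13 agonist together with compound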
# CCR6 antag: blocks CCL20-driven beta-arrestin recruitment at human CCR6; CHO-K1 CCR6 PathHunter beta-arrestin, luminescence, CCL20-stimulated; P51684; 340,000 tested, 0.49% active; inhibition, % at 20 µM; AID 493098;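 active = compounds whose inhibition of the agonist-driven luminescence signal at 20 µM reaches about 50%, limit read from the data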;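 also: cells stimulated with CCL20 at 14 nM final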
# APJ antag confirm: confirmation of human APJ apelin receptor antagonists. shares compounds with APJ antag. APJ beta-arrestin recruitment, luminescence, antagonist mode. inhibition, % at 20 µM. 950 tested, 66% active; in the data active = inhibition above about 50%
# Hits are given with their value; n = inactive; x = not tested or not shown.
SMILES,CXCR6 block,APJ ag,EBI2 block,APJ antag,CCR6 antag,APJ antag confirm
COc1cc(/C=C2/N=C(C3CCCCC3)OC2=O)cc(OC)c1OC,n,n,n,42,n,n
COc1cc(/C=C(\C#N)C(=O)c2c[nH]c3ccccc23)cc(OC)c1O,46,n,n,40,58,79
CC(NC(=O)COC(=O)c1cc(=O)c2ccccc2o1)c1ccccc1 (configuration not stated),n,n,n,n,n,x
Cc1[nH]n(C(N)=S)c(=O)c1N=Nc1ccc([N+](=O)[O-])cc1Cl,42,n,n,51,60,80
COc1cc(/C=C2\N=C(C)OC2=O)cc(OC)c1OC,n,n,n,n,n,x
Cc1ccc(OCCC(=O)OC(C)C(=O)NC2CC2)cc1 (configuration not stated),n,n,n,n,n,x
CCOc1ccc(N=C2NC(=O)S/C2=C\c2ccc(N(C)C)cc2)cc1,n,n,n,43,n,61
Cc1occc1C(=O)NNC(=S)Nc1cccc([N+](=O)[O-])c1,n,n,n,45,n,n
COc1ccc(C)cc1N=Nc1ccc(O)c2ncccc12,n,x,n,x,n,x
Cc1cc(C(=O)OCC(=O)N2CC(C)OC(C)C2)c(C)n1-c1ccccc1 (configuration not stated),n,n,n,n,n,x
CCN(CC(=O)Nc1ccc(OC)cc1)C(=O)c1ccc2c(c1)NC(=O)C(C)S2 (configuration not stated),n,n,n,n,n,x
O=C(c1ccc(F)cc1F)N1CCN(c2ncccn2)CC1,n,n,n,n,n,x
FC(F)(F)c1cccc(Sc2nc(-c3ccccc3)nnc2C(F)(F)F)c1,46,n,n,43,n,91
O=C(N/N=C\c1ccc([N+](=O)[O-])o1)c1cncc(Br)c1,n,n,n,42,n,n
CCOC(=O)c1c(C)[nH]c(C)c1C(=O)Cn1nnc(-c2ccccc2C)n1,n,n,n,46,n,n
CN(C)C1=NCCN1CCC1CCCCC1,n,n,n,n,n,x
NC(=O)c1ccccc1NCC(=O)c1ccc(F)cc1,n,n,n,82,99,140
COc1cccc(N2CC(C)Cn3c2nc2c3c(=O)n(CCN3CCOCC3)c(=O)n2C)c1 (configuration not stated),n,n,n,42,n,62
CC(C(=O)N1CCc2ccccc21)N1CCN(Cc2ccccc2)CC1 (configuration not stated),n,n,n,n,n,x
CC(C)(C)c1cccc(Cn2nnc3ccccc32)c1O,n,n,n,n,n,x
CN(C)c1ccc2nc3c(=O)[nH]c(=O)nc-3n(CC(O)C(O)C(O)CO)c2c1 (configuration not stated),n,n,n,70,n,70
Cc1ccc(C(=O)CNc2ccccc2C)cc1,58,n,n,76,86,120
CCOc1ccc(NC(=O)C2CCC(CNc3c(N4CCCCC4)c(=O)c3=O)CC2)cc1 (configuration not stated),n,n,n,47,n,n
CCOc1ccc(N=Nc2c(=O)[nH]n3c(=O)cc(C)[nH]c23)cc1,n,n,n,47,n,n
CC(=O)Oc1ccc(/C=C2/SC(=S)N(Cc3ccccc3)C2=O)cc1,n,n,n,47,50,72
SMILES,CXCR6 block,APJ ag,EBI2 block,APJ antag,CCR6 antag,APJ antag confirm
CCOC(=O)/C=C/S(=O)(=O)c1ccc(NC(C)=O)cc1,n,n,n,44,n,83
Cc1ccc(S(=O)(=O)N2CCN(C(=O)c3ccc4nc[nH]c4c3)CC2)cc1,n,n,n,n,n,x
Cc1nn(CCC(=O)NNC(=S)Nc2ccc(F)cc2)c(C)c1Br,n,n,n,52,n,108
O=C(CNc1cccc(Cl)c1)c1ccc(Br)cc1,n,n,n,69,62,90
CC(C)c1ccc(C2CC(=O)c3cnc(N4CCc5ccccc5C4)nc3C2)cc1 (configuration not stated),n,n,n,n,n,x
CCN(CC)S(=O)(=O)c1ccc2oc(SCC(=O)Nc3cc(C)on3)nc2c1,n,n,n,43,x,53
CCCn1c(N)cc(=O)n(C)c1=O,n,n,n,n,n,x
COc1ccccc1NC(=O)CCC(=O)OCC(=O)c1ccc(C)c([N+](=O)[O-])c1,n,n,n,50,n,62
COc1cc(N=Nc2ccccc2C(=O)O)ccc1O,n,n,n,n,n,x
O=C(CNc1ccc(F)cc1)c1ccccc1,53,n,n,76,80,111
O=C(NCc1cccnc1)c1cc(C2CCCCN2S(=O)(=O)c2ccc(F)cc2F)on1 (configuration not stated),n,x,n,x,x,x
O=C1C2C3CCCC3=C3CCCC3C2C(=O)N1c1cccc(Cl)c1 (configuration not stated),n,n,n,44,n,n
CN(C)S(=O)(=O)c1ccc2c(c1)/C(=C/c1cc3c([nH]1)CCCC3)C(=O)N2,n,n,49,40,n,n
Cc1ccccc1NS(=O)(=O)c1nnc(NC(=O)c2ccccc2C)s1,n,n,n,n,n,x
Cc1ccc(C(=O)COC(=O)CCC(=O)NC2CCCCC2)cc1[N+](=O)[O-],n,n,n,49,n,n
Cn1c(SCC(=O)NNC(=O)Nc2ccccc2)nnc1-c1ccccc1,n,n,n,n,n,x
O=[N+]([O-])c1ccc(NNC(=S)Nc2ccccc2)cc1,n,n,n,43,67,99
O=C(COc1ccc(-c2ccccc2)cc1)N1CCN(C(=O)c2cccnc2)CC1,n,n,n,n,n,x
Cc1cc(C(=O)NNc2ccc(Cl)cc2)no1,n,n,n,n,n,x
O=C(CN1C(=O)NC2(CCCCC2)C1=O)N1CCN(S(=O)(=O)c2cccc([N+](=O)[O-])c2)CC1,n,n,n,n,n,x
CN1CCN(C(=O)c2cc(=O)c3cc(Cl)ccc3o2)CC1,n,n,n,n,n,x
Cc1ccc(C(=O)COC(=O)C(C)N2C(=O)C3C4CCC(C4)C3C2=O)cc1C (configuration not stated),n,n,n,n,n,x
COc1cccc2cc(C(C)N(CCCN3CCOCC3)C(=S)Nc3cccc(C)c3)oc12 (configuration not stated),n,n,n,77,n,n
CC12CCC(=O)C=C1C(F)CC1C2C(O)CC2(C)C1CCC2(O)C(=O)CO (configuration not stated),n,x,n,x,n,x
CC(=O)Nc1ccc(Nc2ncnc3ccccc23)cc1,x,n,x,43,x,n
COc1cc(/C=C2\SC(c3ccc(C)cc3)=NC2=O)cc(OC)c1O,n,n,n,56,65,77
Cc1c(C(=O)NCc2cccs2)sc(=O)n1Cc1ccc(S(=O)(=O)N(C)C)cc1,n,x,n,x,x,x
O=C(N/N=C/c1ccc(O)c([N+](=O)[O-])c1)C1CC1(c1ccccc1)c1ccccc1 (configuration not stated),n,n,n,41,n,n
